Data reported in ChEMBL document CHEMBL3414559, “Novel C-4 heteroaryl 13-cis-retinamide Mnk/AR degrading agents inhibit cell proliferation and migration and induce apoptosis in human breast and prostate cancer cells and suppress growth of MDA-MB-231 human breast and CWR22Rv1 human prostate tumor xenografts in mice” (J Med Chem, 2015).
Activity calls are given as the source filed them. The calls are words filed in the database; no cut-off is given here.

Assays:
MCF7 [1] = assay: Growth inhibition of human MCF7 cells by MTT assay; type: functional
Procedure, shortened: (§1)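 Cells grown in RPMI 1640 with 10% FBS, plated at 2500 cells/well, treated across a dose range; growth read by MTT. GI50 taken from dose–response curves by nonlinear regression, at least three independent experiments.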

MDA-MB-231 [2] = assay: Growth inhibition of human MDA-MB-231 cells by MTT assay; type: functional; procedure, shortened: as §1
MDA-MB-468 [3] = assay: Growth inhibition of human MDA-MB-468 cells by MTT assay; type: functional; procedure, shortened: as §1
[4] = Growth inhibition of human SKBR3 cells by MTT assay; type: functional; conditions: SK-BR-3; procedure, shortened: as §1
LNCaP [5] = assay: Growth inhibition of human LNCAP cells by MTT assay; type: functional; procedure, shortened: as §1
[6] = Growth inhibition of human CWR22Rv1 cells by MTT assay; type: functional, CWR22R; conditions: 22Rv1; procedure, shortened: as §1
MDA-MB-231 [7] = assay: Reduction in Mnk1 protein expression in human MDA-MB-231 cells at 0.63 uM to 20 uM after 24 hrs by SDS-PAGE and Western blotting method; type: functional, cell-based
Procedure, shortened: (§2)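 Breast cancer cells in RPMI 1640 with 10% FBS treated 24 h at indicated concentrations, DMSO vehicle control; equal protein loaded on SDS–PAGE and immunoblotted for Mnk1, Mnk2, peIF4E, eIF4E and cleaved PARP; blots reprobed for GAPDH as loading control.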

MDA-MB-231 [8] = assay: Reduction in Mnk2 protein expression in human MDA-MB-231 cells at 0.63 uM to 20 uM after 24 hrs by SDS-PAGE and Western blotting method; type: functional, cell-based; procedure, shortened: as §2
MDA-MB-231 [9] = assay: Reduction in peIF4E protein expression in human MDA-MB-231 cells at 0.63 uM to 20 uM after 24 hrs by SDS-PAGE and Western blotting method; type: functional, cell-based
Procedure, shortened: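 MCF-7, MDA-MB-231 and MDA-MB-468 cells, kept in RPMI 1640 with 10% FBS, were exposed for 24 h to a range of concentrations, with DMSO vehicle controls. Equal protein from lysates was separated by SDS–PAGE and probed for Mnk1, Mnk2, peIF4E, eIF4E and cPARP. GAPDH reprobing served as loading control.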

MDA-MB-468 [10] = assay: Reduction in Mnk2 protein expression in human MDA-MB-468 cells at 0.63 uM to 20 uM after 24 hrs by SDS-PAGE and Western blotting method; type: functional, cell-based; procedure, shortened: as §2
MDA-MB-468 [11] = assay: Effect on total eIF4E protein expression in human MDA-MB-468 cells at 0.63 uM to 20 uM after 24 hrs by SDS-PAGE and Western blotting method; type: functional, cell-based; procedure, shortened: as §2
MDA-MB-231 [12] = assay: Effect on total eIF4E protein expression in human MDA-MB-231 cells at 0.63 uM to 20 uM after 24 hrs by SDS-PAGE and Western blotting method; type: functional, cell-based; procedure, shortened: as §2
MCF7 [13] = assay: Effect on total eIF4E protein expression in human MCF7 cells at 0.63 uM to 20 uM after 24 hrs by SDS-PAGE and Western blotting method; type: functional, cell-based; procedure, shortened: as §2
MCF7 [14] = assay: Induction of apoptosis in human MCF7 cells assessed as increase in c-PARP formation at 0.63 uM to 20 uM after 24 hrs by SDS-PAGE and Western blotting method; type: functional, cell-based; procedure, shortened: as §2
MDA-MB-231 [15] = assay: Inhibition of cell migration of human MDA-MB-231 cells at 5 uM after 24 hrs by wound healing assay; type: functional, cell-based
Procedure, shortened: (§3)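 Cells (5 × 10⁵ per well) grown to confluence, monolayer scratched at time zero, then exposed to 5 μM for 24 h; initial and final wounds photographed at 100×.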

MDA-MB-231 [16] = assay: Antitumor activity against human MDA-MB-231 cells xenografted in SCID mouse assessed as tumor growth at 20 mg/kg, ip dosed once daily for 5 days per week for 28 days; type: functional; conditions: route intraperitoneal, in the assay text read “athymic nude mouse” for “SCID mouse”
Procedure, shortened: (§4)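 Athymic nude female mice with subcutaneous MDA-MB-231 tumors (10 × 10⁶ cells; ~100 mm³ at randomization, n = 6/group) dosed ip once daily, 5 days/week for 28 days, in 40% β-cyclodextrin/ddH₂O; vehicle controls. %T/C computed as median tumor volume treated vs control at day 28 × 100. Body weight monitored.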

MDA-MB-231 [17] = assay: Antitumor activity against human MDA-MB-231 cells xenografted in SCID mouse assessed as inhibition of tumor growth at 20 mg/kg, ip dosed once daily for 5 days per week for 28 days; type: functional; conditions: MDA-MB-231, ip, in the assay text read “athymic nude mouse” for “SCID mouse”, route intraperitoneal, read-out: TGI; procedure, shortened: as §4
LNCaP [18] = assay: Reduction in fAR protein expression in human LNCAP cells at 0.6 uM to 20 uM after 24 hrs by SDS-PAGE and Western blotting method; type: functional, cell-based
Procedure, shortened: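 LNCaP cells were treated for 24 h across 0.6–20 μM, with vehicle (DMSO) controls. Equal protein from lysates was run on SDS–PAGE and immunoblotted for fAR, Mnk1/2, peIF4E, cyclin D1 and cleaved PARP. Blots were reprobed for β-actin as loading control.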

LNCaP [19] = assay: Reduction in Mnk2 protein expression in human LNCAP cells at 0.6 uM to 20 uM after 24 hrs by SDS-PAGE and Western blotting method; type: functional, cell-based
Procedure, shortened: (§5)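 LNCaP cells (RPMI 1640, 10% FBS) exposed 24 h to 0.6–20 μM, DMSO vehicle control; equal protein on SDS–PAGE, immunoblotted for fAR, Mnk1/2, peIF4E, cyclin D1 and cleaved PARP; β-actin reprobe for loading.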

LNCaP [20] = assay: Effect on total eIF4E protein expression in human LNCAP cells at 0.6 uM to 20 uM after 24 hrs by SDS-PAGE and Western blotting method; type: functional, cell-based
PC-3 = assay: Inhibition of cell migration of human PC3 cells at 5 uM after 24 hrs by wound healing assay; type: functional, cell-based; procedure, shortened: as §3
LNCaP [21] = assay: Induction of apoptosis in human LNCAP cells assessed as increase in c-PARP formation at 0.6 uM to 20 uM after 24 hrs by SDS-PAGE and Western blotting method; type: functional, cell-based; procedure, shortened: as §5
Mus musculus = assay: Toxicity in human MDA-MB-231 cells xenografted athymic nude mouse assessed as effect on body weight at 20 mg/kg, ip dosed once daily for 5 days per week for 28 days; conditions: in vivo
MDA-MB-231 [22] = assay: Antitumor activity against human MDA-MB-231 cells xenografted in nude mouse assessed as reduction in Mnk1/2 protein expression at 20 mg/kg, ip dosed once daily for 5 days per week for 28 days by SDS-PAGE and Western blotting method
MDA-MB-231 [23] = assay: Antitumor activity against human MDA-MB-231 cells xenografted in nude mouse assessed as reduction in peIF4E protein expression at 20 mg/kg, ip dosed once daily for 5 days per week for 28 days by SDS-PAGE and Western blotting method

Work on `CC1=C(/C=C/C(C)=C/C=C/C(C)=C\C(=O)Nc2cccc(F)c2)C(C)(C)CCC1n1ccnc1` (stereo not given) yielded a GI50 (MCF7 [1]) of 5490 nM, a GI50 (MDA-MB-231 [2]) of 8510 nM and a GI50 (MDA-MB-468 [3]) of 6760 nM. For the same compound, the GI50 [4] was 17000 nM, the GI50 (LNCaP [5]) was 2690 nM and the GI50 [6] was 2040 nM. For the same compound, the inhibition (MDA-MB-231 [7]) was “Dose-dependent effect”, the inhibition (MDA-MB-231 [8]) was “Dose-dependent effect” and the inhibition (MDA-MB-231 [9]) was “Dose-dependent effect”. The inhibition (MDA-MB-468 [10]) was “Dose-dependent effect”, the Activity (MDA-MB-468 [11]) was “inactive” and the Activity (MDA-MB-231 [12]) was “inactive”. The Activity (MCF7 [13]) was “inactive”, the Activity (MCF7 [14]) was “Dose-dependent effect” and the inhibition (MDA-MB-231 [15]) was “Active”. The T/C (MDA-MB-231 [16]) was 14.6%, the inhibition in vivo at 20 mg/kg (MDA-MB-231 [17]) was 85.4% and the inhibition (LNCaP [18]) was “Dose-dependent effect”. The inhibition (LNCaP [19]) was “Dose-dependent effect”, the Activity (LNCaP [20]) was “inactive” and the inhibition (PC-3) was “Active”. For the same compound, the Activity (LNCaP [21]) was “Active”, the Activity (Mus musculus) was “Non-toxic” and the Activity (MDA-MB-231 [22]) was “Active”. The Activity (MDA-MB-231 [23]) was “Active”.

Compound `CC1=C(/C=C/C(C)=C/C=C/C(C)=C\C(=O)NCc2ccc(O)cc2)C(C)(C)CCC1n1ccnc1` (stereo not given) has a GI50 (MCF7 [1]) of 160 nM, a GI50 (MDA-MB-231 [2]) of 2230 nM and a GI50 (MDA-MB-468 [3]) of 2700 nM. The GI50 [4] was 2450 nM, the GI50 (LNCaP [5]) was 1690 nM and the GI50 [6] was 1860 nM. For the same compound, the inhibition (MDA-MB-231 [7]) was “Dose-dependent effect”, the inhibition (MDA-MB-231 [8]) was “Dose-dependent effect” and the inhibition (MDA-MB-231 [9]) was “Dose-dependent effect”. The inhibition (MDA-MB-468 [10]) was “Dose-dependent effect”, the Activity (MDA-MB-468 [11]) was “inactive” and the Activity (MDA-MB-231 [12]) was “inactive”. The Activity (MCF7 [13]) was “inactive”, the Activity (MCF7 [14]) was “Dose-dependent effect” and the inhibition (MDA-MB-231 [15]) was “Active”. The T/C (MDA-MB-231 [16]) was 14.6%, the inhibition in vivo at 20 mg/kg (MDA-MB-231 [17]) was 85.4% and the inhibition (LNCaP [18]) was “Dose-dependent effect”. For the same compound, the inhibition (LNCaP [19]) was “Dose-dependent effect”, the Activity (LNCaP [20]) was “inactive” and the inhibition (PC-3) was “Active”. For the same compound, the Activity (LNCaP [21]) was “Active”, the Activity (Mus musculus) was “Non-toxic” and the Activity (MDA-MB-231 [22]) was “Active”. For the same compound, the Activity (MDA-MB-231 [23]) was “Active”.
